Cytotoxicity data for 96 molecules are collected here from ChEMBL document CHEMBL4513216, “Probing the Open Global Health Chemical Diversity Library for Multistage-Active Starting Points for Next-Generation Antimalarials” (ACS Infect Dis, 2020).

The series is described as follows: Toxicity liver stage against HepG2, at 10uM. Also noted: test concentration 10 uM, cell line HepG2-A16-CD81EGFP. Format: cell-based. Conditions: human, HepG2-A16-CD81EGFP cells; read-out: INHIBITION
The essentials:
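Uninfected HepG2-A16-CD81EGFP cells, 3 × 10^3 per well, 1536-well, plated on prespotted compound at 10 μM final, parasite-free screening media added to match infected plates; puromycin 10 μM positive, DMSO 0.5% negative; run in parallel with 48 h PbLuc assay at 37 °C, 5% CO2; viability by CellTiter-Glo luminescence, normalized to controls.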

Regarding `O=c1c(S(=O)(=O)N2CCCCC2)cccn1Cc1cccnc1`, the cytotoxicity at 10 µM was -2.56%.
In the case of `CN(C)C(=O)[C@H]1CCS(=O)(=O)[C@@H]2CN(c3ncc(F)cn3)C[C@H]12` it was -100%.
Consider `CCOCC1CN(Cc2ccsc2)Cc2cnn(C)c21` (stereo unspecified), for which the cytotoxicity at 10 µM was 7.72%.
In the case of `COCc1cnc2n1CCN(C(=O)C1=CCCC1)C2C` (stereo unspecified) it was 2.75%.
`O=C1N(CCCc2ccccc2)CCCC1(O)CN1CCC(CO)CC1` (stereo unspecified): the cytotoxicity at 10 µM was -10.5%.
Then `O=C1CC2(CCN(CCO)CC2)CN1Cc1cc(F)cc(F)c1`, with -15.7%; and `CCc1nc(CCNC(=O)C2CC2)sc1C`, with -14.1%; and `O=C(COC1CCCCC1)Nc1ccn(Cc2ccccn2)n1`, with 0.38%.
Then `CC(=O)N1CCC(NC(=O)N2CCCC2c2ccsc2)CC1` (stereo unspecified), with 0.421%; and `CC(C)C1CCCN1C(=O)Nc1ccc(=O)n(C)c1` (stereo unspecified), with 0.581%.
In the case of `CC(=O)NCC(=O)N1Cc2nccn2CC(COc2cccnc2)C1` (stereo unspecified) it was -2.6%; in that of `CCc1nc(CN2CCCN(C(=O)CC(C)OC)CC2)cs1` (stereo unspecified), -24.7%.
`Cc1nccn1CC1CCCN1S(=O)(=O)Cc1ccc(F)cc1` (stereo unspecified): the cytotoxicity at 10 µM was -7.69%.
Then `COc1cccc(CCNS(=O)(=O)c2ccc(NC(C)=O)cc2)c1`, with 1.54%; and `CC(C)CC(NC(=O)OC(C)(C)C)C(N)=O` (stereo unspecified), with 3.29%.
In the case of `Cc1nn(C)c2ncc(S(=O)(=O)N3CCCC(C(N)=O)C3)cc12` (stereo unspecified) it was 3.45%; in that of `COC(=O)C1CCN(C(=O)c2nnc3ccc(C)cc3n2)CC1`, 11.7%; in that of `Cn1ccnc1CN1CCN2C[C@H](OCc3cccnc3)C[C@H]2C1`, -1.29%.
Take `Cc1nn(C)c(N2CCOCC2)c1CNC1CCc2cc(F)ccc21` (stereo unspecified): the cytotoxicity at 10 µM was -9.95%.
Then `O=C1[C@H]2CN(Cc3ccoc3)C[C@H]2CN1Cc1ccncc1`, with -14.1%.
In the case of `Cc1cc(C)n(CC(=O)NC(Cc2ccsc2)c2ccccn2)c(=O)n1` (stereo unspecified) it was -1.91%; in that of `Cc1ncc(-c2ccnc(N3CCC[C@@H]3CO)n2)c(-c2cccnc2)n1`, -8.49%.
In the case of `Cc1cnc(C(=O)NCc2ccnc(N(C)C)c2)cn1` it was -1.07%; in that of `COc1ccc(OCCCNCCn2cccn2)cc1`, -20%; in that of `CCOCC1COCCC12CCN(C(=O)CCOC)CC2` (stereo unspecified), -6.4%.
Take `Cc1noc(C)c1CCC(=O)NCCc1cccs1`: the cytotoxicity at 10 µM was -3.11%.
Then `COc1ccc(NCc2c[nH]nc2-c2cccnc2)cc1`, with -16.8%; and `CCCNC(=O)N1CCc2ccc(S(=O)(=O)N3CCOCC3)cc2C1`, with -2.56%; and `O=C1NC(c2ccccc2)=N[C@@]12CC[C@@H]1CN(Cc3ccncc3)C[C@@H]12`, with 11.9%.
Consider `CN(Cc1ccccc1)C(=O)c1nc(S(C)(=O)=O)n2ccccc12`, for which the cytotoxicity at 10 µM is -7.36%.
In the case of `COC(=O)c1ccc(Cl)c(NS(=O)(=O)c2cnn(C)c2)c1` it was 0.214%.
Regarding `COc1cccc(C(=O)N2C[C@@H](c3ccccc3)[C@@H]3NCCCC[C@@H]32)c1`, the cytotoxicity at 10 µM is -14.1%.
Then `Cc1nccn1-c1cc(CNC(=O)CCC2CCCO2)ccn1` (stereo unspecified), with -3.09%.
In the case of `CC(C)OCCN(Cc1cccc(O)c1)C1CCC(O)CC1` (stereo unspecified) it was 5.81%.
In the case of `Cc1ncoc1C(=O)N1CCc2[nH]nc(-c3ccc4c(c3)OCO4)c2C1` it was -143%; in that of `CN(CCN1CCCCC1)C(=O)c1cc(CN2CCOCC2)on1`, -22.7%.
Take `NC(=O)c1ccc(CN2CCC(N3CCCC3)CC2)cc1`: the cytotoxicity at 10 µM is -2.3%.
In the case of `CCO[C@@H]1CC[C@H]2[C@H]1OCCN2CC1CCOCC1` it was 10.8%.
Take `COc1ccccc1NCC(=O)NCc1cc[nH]n1`: the cytotoxicity at 10 µM was 1.87%.
In the case of `CN(CC(=O)NCC(O)c1cccc(F)c1)C(=O)OC(C)(C)C` (stereo unspecified) it was 1.2%; in that of `Cc1ccc(CN2CC3(CCN(C(=O)c4cccnc4)C3)C2)o1`, -79.6%.
In the case of `Cc1nc(CN2CCCC(CCc3c(F)cccc3F)C2)c[nH]1` (stereo unspecified), the cytotoxicity at 10 µM was -21%.
In the case of `CN1CCC2(CC1)CN(C(=O)c1cccc3cccnc13)CCN2C` it was 1.54%; in that of `Cc1nc(C(C)Nc2nc3c(s2)c(C)nn3C)n[nH]1` (stereo unspecified), 10.2%.
Then `CC(NC1CCN(CCc2ccncc2)CC1)c1cnn(C(C)C)c1` (stereo unspecified), with -4.97%; and `O=C(c1cnn2cccnc12)N1CCCC(n2ccnc2)C1` (stereo unspecified), with -29.7%; and `CCNC(=O)c1ccc2c(c1)nc1n2CCN(Cc2ccco2)C1`, with -5.64%.
Regarding `Cc1nn(C)c(Cl)c1CNCc1ccc(OCC(N)=O)cc1`, the cytotoxicity at 10 µM came to 1.08%.
In the case of `Cc1cc(NC(=O)c2ccc(CN3CC[C@H](O)C3)cc2)ccc1F` it was 4.5%; in that of `O=C(Cn1cccnc1=O)NCc1cccnc1OCC(F)(F)F`, -11.9%.
Take `O=C(NCCc1ccccc1)c1cccc(S(=O)(=O)NC2CCOC2)c1` (stereo unspecified): the cytotoxicity at 10 µM was determined as 3.52%.
Then `Cc1nccc(-c2cccc(NCC(=O)NCC(=O)N3CCCC3)c2)n1`, with -9.18%.
Then `Cc1ccc(NC(=O)NC(C)Cn2cccn2)cc1` (stereo unspecified), with -0.577%.
Then `CN(C)c1cc(C(=O)N2CCCCCC2)ccn1`, with -8.83%.
As for `CC(C)C[C@H](N)COc1cccc(F)c1Oc1cccc(Cl)c1`, the cytotoxicity at 10 µM worked out at 86.1%.
As for `CCc1cnc(NCC2OCCc3ccccc32)nc1` (stereo unspecified), the cytotoxicity at 10 µM is -3.6%.
Then `Cc1csc(C2CCCN(C(=O)c3cc(Cl)c[nH]3)C2)n1` (stereo unspecified), with -8.21%; and `Cc1nc(CN(CCc2ccccc2)C2CCN(C)CC2)no1`, with -4%; and `CC(C)CC(=O)N1Cc2ccccc2CC1C(=O)Nc1nncs1` (stereo unspecified), with -154%.
In the case of `N#Cc1cccc(OCCN2CCOC(Cn3cccn3)C2)c1` (stereo unspecified) it was -1.3%; in that of `Cc1n[nH]c(C)c1C1CCCN1C(=O)Cc1cccc(F)c1` (stereo unspecified), 4.8%; in that of `CN(Cc1nnc(-c2ccco2)o1)CC1CCCN1c1cccnn1` (stereo unspecified), 5.68%.
For `Cc1occc1C(=O)N1CCCC(c2nncn2C)C1` (stereo unspecified), the cytotoxicity at 10 µM was -16%.
In the case of `Nc1nc(N)c2c(n1)OC1(CCCN(Cc3nccs3)CC1)C2` (stereo unspecified) it was -2.25%.
Then `Cn1cnnc1S(=O)(=O)C1CCN(C(=O)c2ccco2)CC1`, with -2.28%; and `CC(=O)N1CCc2[nH]cnc2C12CCN(C(=O)Cc1ccccn1)CC2`, with 1.76%.
In the case of `CCCC(CNc1cc(C(C)C)nc2ccnn12)N(C)C` (stereo unspecified) it was 5.6%; in that of `CC(C)c1cn(CC(=O)NC2CC(=O)N(CCc3ccccc3)C2)nn1` (stereo unspecified), -15.1%; in that of `Cc1ccc(OCCn2cnc3oc(C)c(C(=O)O)c3c2=O)cc1`, -8.17%.
For the molecule `Cc1nn(C)cc1-c1ccnc(N2CCN(c3ccccc3)C(=O)C2)n1`, the cytotoxicity at 10 µM is -7.57%.
Then `CCN1CCOC(CNCc2c(Cl)nc3ccccn23)C1` (stereo unspecified), with 0.174%; and `Cc1nc(C)c(CC(=O)NCc2ccccc2F)s1`, with 6.23%; and `Cn1ncc2c(N3CC[C@H](O)C3)nc(-c3ccncc3)nc21`, with 4.63%.
`Cc1ccc(C(CNCc2cccn2C)N2CCOCC2)s1` (stereo unspecified): the cytotoxicity at 10 µM is 14.9%.
Then `CCOCC1CN(C(=O)c2cccn2C)Cc2cnn(CC3CC3)c21` (stereo unspecified), with 8.37%; and `COCCN(Cc1ccccc1)c1cc(C)ncn1`, with 7.41%.
In the case of `Cc1ncsc1CN1C[C@H](C(=O)NC2CCCC2)[C@@H]2CCO[C@@H]2C1` it was 8.04%; in that of `Cn1cnc2c1CCN(CC(O)c1ccc(S(C)(=O)=O)cc1)C2` (stereo unspecified), -3.3%; in that of `O=C(NCC1CC1)[C@H]1C[C@H]2CN(C(=O)NCC3CCCCC3)C[C@@H]1O2`, 3.79%.
Then `CCOc1cc([C@H]2N[C@@H](c3nc(C)cs3)Cc3ccsc32)ccc1OC`, with 24.3%.
As to `O=C1CCC2(CCCN(Cc3ccccc3F)C2)N1CC1CC1` (stereo unspecified), the cytotoxicity at 10 µM turned out to be 6.06%.
In the case of `C/C(NC(=O)c1ccco1)=C1/C(=O)C[C@@H]2[C@H]1C2(C)C`, the cytotoxicity at 10 µM worked out at 2.41%.
In the case of `Cc1cccc(Nc2nccnc2C2CCCN2CC(=O)N(C)C)n1` (stereo unspecified) it was -5.28%; in that of `CCN(CC)C(=O)CNC(=O)N1CCC(c2ccc(OC)cc2)C1` (stereo unspecified), -5.51%.
In the case of `O=S1(=O)NC(C2CCN(Cc3ccncc3)CC2)Nc2ccccc21` (stereo unspecified) it was -19.3%; in that of `Cc1ccc2c(c1)C(NC(C)C)CC21CCNCC1` (stereo unspecified), -10.6%.
For the molecule `Cn1cc([C@@H]2CN(S(=O)(=O)c3cccnc3)C[C@H]2N)c2ccncc21`, the cytotoxicity at 10 µM was -0.57%.
In the case of `CCOC1CCCN(C(=O)c2nn(-c3ccccc3F)cc2O)C1` (stereo unspecified) it was -4.62%; in that of `O=C(NCC1CCN(CCc2ccccc2)C1)c1cc(Cl)c[nH]1` (stereo unspecified), 10%; in that of `CC(CC(=O)NS(=O)(=O)c1ccc2c(c1)OCCO2)c1ccc(F)cc1` (stereo unspecified), -31.6%.
Then `Cc1nc(CN2CCCn3c(nc(Cn4cncn4)cc3=O)C2)cs1`, with 3.75%; and `CC(=O)Nc1nc(C(=O)NC(C)c2ccc(C#N)cc2)cs1` (stereo unspecified), with -10.5%; and `O=C(CO)N1CCCC(c2cc(C(F)(F)F)[nH]n2)C1` (stereo unspecified), with -5.12%.
Consider `Cc1nc(CN2C(=O)CC[C@@H]3[C@H]2CCN3C(=O)NC2CC2)cs1`, for which the cytotoxicity at 10 µM was found to be 9.37%.
Then `O=C(CN1CCC(OCC2CCCO2)CC1)NCC(F)(F)F` (stereo unspecified), with -1.2%.
In the case of `CC[C@H]1CN(C(=O)c2cccnc2)CC[C@H]1CC(=O)NC1CC1` it was 4.18%.
